Activity calls are given as the source filed them. No cut-off for these calls is given here.

The first experiment concerns the target T1, Neutrophil elastase (Homo sapiens) (UniProt P08246).
T1 sequence (whole entry): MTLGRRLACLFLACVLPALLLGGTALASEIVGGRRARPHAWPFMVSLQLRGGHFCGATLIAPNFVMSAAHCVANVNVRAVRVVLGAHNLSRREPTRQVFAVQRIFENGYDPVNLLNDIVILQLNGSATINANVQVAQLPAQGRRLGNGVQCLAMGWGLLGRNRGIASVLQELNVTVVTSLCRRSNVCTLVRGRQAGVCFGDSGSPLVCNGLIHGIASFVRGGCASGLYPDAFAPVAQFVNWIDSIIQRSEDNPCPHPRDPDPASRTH
In words: Catalytic rate constant (Kobs/[I]) against human leukocyte elastase was determined. The essentials: (§1)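 Human leukocyte elastase (10 μL of 2.23 × 10⁻⁵ M stock in 0.05 M sodium acetate, pH 5.5) preincubated with inhibitor (20 μL of 2.23 × 10⁻² M DMSO stock) in HEPES pH 7.2, 1 mL total, thermostated. Aliquots withdrawn over time into MeOSuc-Ala-Ala-Pro-Val-pNA; A410 read for 2 min after 30 s. kobs from ln(vt/v0) vs t, divided by [I]; mean of two determinations.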
The molecule `CS(=O)(=O)ON1C(=O)CC(Cc2ccc(C(F)(F)F)cc2)C1=O` (stereo unspecified) registered a K obs / 1 of 84 M⁻¹ s⁻¹.
The same measure, in the same setting: under `CCCCCCCCS(=O)(=O)ON1C(=O)CC(Cc2ccccc2)C1=O` (stereo unspecified) stands 1270 M⁻¹ s⁻¹; under `O=C1CC(Cc2ccccc2C(F)(F)F)C(=O)N1OS(=O)(=O)/C=C/c1ccccc1` (stereo unspecified), 1860 M⁻¹ s⁻¹; under `O=C1CC(Cc2ccccc2)C(=O)N1OS(=O)(=O)c1ccccc1` (stereo unspecified), 1170 M⁻¹ s⁻¹.
On the same count and under the same terms, the value for `CC(C)S(=O)(=O)ON1C(=O)CC(Cc2ccccc2)C1=O` (stereo unspecified) was 1100 M⁻¹ s⁻¹; that for `CCCCS(=O)(=O)ON1C(=O)CC(Cc2ccccc2)C1=O` (stereo unspecified) was 1680 M⁻¹ s⁻¹; that for `O=C1CC(Cc2ccccc2)C(=O)N1OS(=O)(=O)c1ccc(Br)cc1` (stereo unspecified) was 1650 M⁻¹ s⁻¹.
Same read-out and setting: under `O=C1CC(Cc2ccccc2)C(=O)N1OS(=O)(=O)c1ccc(F)cc1` (stereo unspecified) stands 1110 M⁻¹ s⁻¹; under `CS(=O)(=O)ON1C(=O)CC(Cc2ccccc2)C1=O` (stereo unspecified), 1050 M⁻¹ s⁻¹.
`CC(C)CC1CC(=O)N(OS(=O)(=O)/C=C/c2ccccc2)C1=O` (stereo unspecified) came in with a K obs / 1 greater than 100000 M⁻¹ s⁻¹.
On the same count and under the same terms, under `O=C1CC(Cc2ccccc2)C(=O)N1OS(=O)(=O)c1cccc(C(F)(F)F)c1` (stereo unspecified) stands 316 M⁻¹ s⁻¹.
Still for that read-out and setting: the value for `CN(C)S(=O)(=O)ON1C(=O)CC(Cc2ccccc2)C1=O` (stereo unspecified) was 323 M⁻¹ s⁻¹.
Same read-out and setting: under `CC(C)C1CC(=O)N(OS(=O)(=O)/C=C/c2ccccc2)C1=O` (stereo unspecified) stands greater than 100000 M⁻¹ s⁻¹.
For `CC(C)C1CC(=O)N(OS(C)(=O)=O)C1=O` (stereo unspecified), the K obs / 1 amounted to 3820 M⁻¹ s⁻¹.
On the same count and under the same terms, the value for `CS(=O)(=O)ON1C(=O)CC(Cc2cccc(F)c2)C1=O` (stereo unspecified) was 373 M⁻¹ s⁻¹; that for `O=C1CC(Cc2ccccc2)C(=O)N1OS(=O)(=O)c1ccc2ccccc2c1` (stereo unspecified) was 1580 M⁻¹ s⁻¹.
The same measure, in the same setting: under `O=C1CC(Cc2ccccc2)C(=O)N1OS(=O)(=O)/C=C/c1ccccc1` (stereo unspecified) stands 9430 M⁻¹ s⁻¹; under `CS(=O)(=O)ON1C(=O)CC(Cc2cccc(C(F)(F)F)c2)C1=O` (stereo unspecified), 217 M⁻¹ s⁻¹.
Same read-out and setting: the value for `Cc1ccc(S(=O)(=O)ON2C(=O)CC(Cc3ccccc3)C2=O)cc1` (stereo unspecified) was 1610 M⁻¹ s⁻¹; that for `CC(C)CCC1CC(=O)N(OS(=O)(=O)/C=C/c2ccccc2)C1=O` (stereo unspecified) was 2250 M⁻¹ s⁻¹; that for `CC(C)CCC1CC(=O)N(OS(C)(=O)=O)C1=O` (stereo unspecified) was 361 M⁻¹ s⁻¹.
Take `CS(=O)(=O)ON1C(=O)CC(Cc2ccccc2C(F)(F)F)C1=O` (stereo unspecified): the K obs / 1 turned out to be 189 M⁻¹ s⁻¹.
Same read-out and setting: under `CC(C)CC1CC(=O)N(OS(C)(=O)=O)C1=O` (stereo unspecified) stands 49300 M⁻¹ s⁻¹; under `O=C1CC(Cc2ccccc2)C(=O)N1OS(=O)(=O)c1cccc2ccccc12` (stereo unspecified), 620 M⁻¹ s⁻¹.
The same measure, in the same setting: the value for `O=C1CC(Cc2ccccc2)C(=O)N1OS(=O)(=O)Cc1ccccc1` (stereo unspecified) was 770 M⁻¹ s⁻¹.

The target of a further experiment is T1, Neutrophil elastase (Homo sapiens). In words: Catalytic rate constant (Kobs/[I]) against human leukocyte elastase was determined; Inactive. The essentials: as §1
Turning to `O=C1CCC(=O)N1OS(=O)(=O)/C=C/c1ccccc1`, the “K obs / 1” value was “inactive”.

These data come from ChEMBL document CHEMBL1124533, “Inhibition of human leukocyte elastase by derivatives of N-hydroxysuccinimide. A structure-activity-relationship study” (J Med Chem, 1989).
